High-throughput results: PubChem, several laboratories
Compounds with a hit are over-represented: about 4.2% of the library has one in this group of screens.
SKKanGAS inh = blocks kanamycin growth of S. pyogenes SKKanGAS strain | AID 1662 | BacTiter-Glo, 6 h | 300,000 tested, 1.3% active | inhibition, % at 7.5 µM;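 active = mean replicate score, as percent of positive control median, at least 50; inconclusive = mean below 50 but one replicate at or above 50; inactive = mean and every replicate below 50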;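 also: strain carries kanamycin resistance gene driven by streptokinase promoter and grows in 40 µg/ml kanamycin; loss of luminescence reflects streptokinase promoter inhibition or plain growth inhibition; 0% = median of DMSO wells and 100% = positive control at its reference dose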
Ins promoter up = MIN6 insulin promoter up-regulation | 190,000 tested, 0.3% active | AID 1625 | z-score at 5 µM | MIN6 insulin promoter-GFP reporter, high-content imaging; stronger effect = higher value;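 active = z-score above 3 at 5 µM with at least 500 cells counted in the well; inconclusive = wells under 500 cells, flagged as cytotoxic or low count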
WT yeast gro inh = growth inhibition of WT yeast, mitochondrial fusion screen. 190,000 tested, 2.1% active. mitochondrial fusion phenotypic screen, WT strain. inhibition, % at 10 µM. AID 1362; in the data active = inhibition above about 58%; tested in S. cerevisiae
Cl transport mod = modulates chloride dependent transport by human KCC2 | Q9H2X9 | KCC2 cells, thallium flux FluoZin-2 fluorescence | B-score of Tl+ flux slope (higher = more flux/activation; lower = inhibition) at 10 µM | 190,000 tested, 2.2% active | AID 1456;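 active = thallium flux slope and its plate-corrected score both differing from the plate sample mean at a set confidence after two filtering rounds, in either direction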;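 also: slope of fluorescence scaled to starting intensity during 10 to 20 s after thallium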
Autophagy mod = autophagy modulation, high-content screen; 190,000 tested, 0.98% active; MEF GFP-LC3 puncta imaging; test concentration mostly 10 µM; calls only at 10 µM (by protocol); AID 463193;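 active = percentage of spot-positive cells more than 3 SD above its plate mean, without a fluorescence outlier flag or 80% toxicity; inconclusive = no clear call, values can overlap the other calls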;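 also: spot-positive cell cutoff set from DMSO-treated cells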
Rad51 HR inh = blocks human Rad51 in homologous recombination. 200,000 tested, 0.085% active. inhibition, % at 10 µM. AID 1385. hRad51 DNA strand exchange, fluorescence dequenching;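 active = inhibition above 40% at the single screening dose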;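 also: 0% = DMSO control wells and 100% = blanks with heterologous ssDNA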
Target sequence (Q06609 whole entry, looked up): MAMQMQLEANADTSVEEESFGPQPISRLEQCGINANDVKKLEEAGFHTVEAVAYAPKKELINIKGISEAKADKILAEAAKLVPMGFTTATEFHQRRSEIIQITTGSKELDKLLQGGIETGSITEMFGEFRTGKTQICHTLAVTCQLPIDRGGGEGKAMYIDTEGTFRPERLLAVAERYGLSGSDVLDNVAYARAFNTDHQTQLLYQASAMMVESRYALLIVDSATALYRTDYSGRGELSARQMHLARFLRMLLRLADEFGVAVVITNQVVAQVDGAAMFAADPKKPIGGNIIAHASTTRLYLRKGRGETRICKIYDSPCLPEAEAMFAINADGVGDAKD
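Read-out basis: percent inhibition relative to plate controls and blanks / Assay system: human Rad51 nucleoprotein filaments preassembled on unlabelled ssDNA / Timing: filaments 15 min 37 °C, then compound 30 min / Control set: per-plate controls and blanks / Technique: fluorescence dequenching at 485/520 nm / Compound: 10 µM final, single point / Also added: Fluorescein- and BHQ1-tagged 47-mer duplex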
* marks the source's active call; other numbers are inactive results; i = inactive; ? = inconclusive; . = no result given; + = active, no number; ! = a repeat was not active.

SMILES | SKKanGAS inh | Ins promoter up | WT yeast gro inh | Cl transport mod | Autophagy mod | Rad51 HR inh
CC1CC(N(C(=O)c2ccccc2Cl)c2ccccc2)c2ccccc2N1 (centres undefined) | -0.4 | -0.01 | 67.1* | . | i | .
COC(=O)c1c(NC(=O)c2c(-c3ccccc3Cl)noc2C)sc2c1CCC2 | 5.0 | -0.75 | 74.9* | 0.246 | i | .
CN1N=C(c2ccc(F)c(F)c2)CSC1=NCc1ccccc1 | 20.8 | 0.21 | 69.5* | 1.25 | i | 4.8
CCc1ccc(C2=CC(c3cc(Br)ccc3F)n3ncnc3N2)cc1 (centres undefined) | . | 0.34 | 65.3* | 0.459 | i | 0.6
CCCn1nc(C(=O)Nc2nc3ccccc3[nH]2)c2ccccc2c1=O | -3.3 | -0.36 | 40.2 | -0.79 | i | -17.5
CCC(C)NC(=O)c1c(N)n(/N=C/c2ccccn2)c2nc3ccccc3nc12 (centres undefined) | 86.6* | -1.1 | -1.0 | -0.36 | i | 11.2
CCOC(=O)c1c(NC(=O)C2C3C=CC(CC3)C2C(=O)O)sc(C)c1C (centres undefined) | 3.2 | 0.37 | 8.1 | -1.53 | i | -1.9
CCOc1ccc(C(C)NC(=S)NC2CCCCC2)cc1 (centres undefined) | -2.5 | -0.29 | 72.5* | 0.885 | i | 1.3
Cc1ccc(N2CCC(N3CCN(C4CCCCC4)C(CCO)C3)CC2)cc1 (centres undefined) | 1.8 | -0.03 | 7.8 | 0.483 | i | -7.5
CCCCn1c(N)c(N(CC(C)C)C(=O)C2CCN(S(=O)(=O)c3ccc(C)c(C)c3)CC2)c(=O)[nH]c1=O | 7.7 | . | . | . | . | .
O=[N+]([O-])c1cc(/C=N/O)ccc1Oc1cccc(Cl)c1 | -10.6 | 1.09 | 71.8* | -1.39 | i | 0.4
OCCCn1c(-c2ccccc2)n[nH]c1=S | -1.6 | 0.36 | -8.6 | 0.971 | i | 0.6
CC(=O)NC(=S)Nc1ccc(NC(=O)c2cccs2)cc1 | -1.1 | -0.18 | 9.9 | 0.354 | i | -1.5
Cc1ccc(CS/C(Nc2ccccc2C)=C(\C#N)C(N)=O)c(C)c1 | 3.2 | 0.22 | 5.4 | 0.429 | i | 7.7
Cn1nc(C(=O)N2CCN(C(c3ccccc3)c3ccccc3)CC2)c2ccccc2c1=O | -0.5 | 0.33 | . | -0.196 | . | -27.0
O=C1/C(=C/c2ccccc2)Nc2ccccc21 | -0.7 | -0.4 | 0.4 | i | i | .
Cc1ccc(C(=O)CC(=O)COc2ccc(Cl)cc2C)cc1 | 101.0* | -0.16 | 4.4 | 17.1* | i | .
COc1ccc(CCN(Cc2cc3cc(C)cc(C)c3nc2Cl)C(=O)C2CC2)cc1 | 12.5 | -0.31 | 68.0* | 1.74 | i | .
Cc1c(C(=O)OCC(=O)Nc2cccc(S(N)(=O)=O)c2)oc2c1ccc1ccccc12 | 65.8* | 0.08 | -2.4 | 0.511 | i | .
CCn1c(C)nc2cc(C(=O)NNC(=S)NC(=O)c3ccc(OC)cc3)ccc21 | 59.2* | -0.56 | -13.9 | -0.427 | i | 1.0
CCCNC(=O)c1sc2c(c1C(=O)Nc1ccccn1)CCCC2 | -9.2 | -0.65 | 16.8 | -1.6 | + | -0.4
Cc1ccc(-c2ccc(/C=C3\SC(N4CCOCC4)=NC3=O)o2)cc1 | 13.3 | -0.35 | 12.6 | -1.04 | + | -127.1
COc1cccc(NC(=S)N/N=C2/CCCCc3ccccc32)c1 | -32.0 | -0.55 | 65.4* | 23.9* | i | -2.2
COC(=O)c1ccc(N2CCN(C)CC2)c(NC(=O)COc2ccc(OC)cc2)c1 | 4.3 | . | 24.0 | . | + | -2.8
S=C(Nc1ccccc1Cl)NC1CC2CCCC(C1)N2C1CC1 (centres undefined) | -2.0 | 0.69 | 14.5 | 0.553 | i | 0.4
SMILES | SKKanGAS inh | Ins promoter up | WT yeast gro inh | Cl transport mod | Autophagy mod | Rad51 HR inh
CCC1CCCCN1c1cc(C)nc2cc(-c3cccc(C)c3)nn12 (centres undefined) | 57.1* | -0.14 | 88.8* | -0.883 | i | -0.2
Cc1ccc(-n2nnnc2SCC(=O)NC(=O)Nc2ccc3c(c2)OCCO3)cc1 | 49.9* | 0.8 | -0.7 | -0.987 | i | -1.2
COc1cc2nc(SCc3c(C)noc3C)n(CCC3=CCCCC3)c(=O)c2cc1OC | 6.7 | 2.22 | 10.0 | -0.355 | + | 2.9
COc1ccc(OC)c(CCNC(=O)c2ccc(NC3=NC4CS(=O)(=O)CC4S3)cc2)c1 (centres undefined) | -5.2 | . | . | . | . | .
CC(=O)Nc1ccc(NC(=O)C(C)OC(=O)c2cccc(S(=O)(=O)N3CCCC3)c2)cc1 (centres undefined) | 5.9 | . | . | . | . | .
COc1ccc(S(=O)(=O)N2C(=O)/C(=C3\SC(N)=NC3=O)c3ccccc32)cc1 | 7.8 | -0.3 | . | . | . | 19.8
NS(=O)(=O)c1ccc(CNC(=O)c2sccc2-c2ccccc2)cc1 | 4.5 | . | . | . | . | .
Cc1ccc(CNCC(O)(c2ccc(F)cc2)c2ccc(F)cc2)cc1 | -4.6 | . | 31.9 | 0.562 | i | -0.7
COc1ccc(C(=O)N/N=C(\c2ccccc2)c2ccccn2)cc1 | -6.3 | 0.4 | 68.0* | -0.0045 | i | 3.6
CC1(C)CCCC2=C1CC1C(=O)N(N)C(=O)C1C2 (centres undefined) | -10.7 | 0.15 | . | 0.649 | . | 4.5
O=c1c2c(-c3ccco3)csc2nc(SCc2cn3cccnc3n2)n1-c1ccccc1 | 17.4 | -1.1 | -11.1 | . | i | 1.7
O=C(Nc1ccc2c(c1)nc1n2CCSC1)c1ccco1 | -3.8 | -0.68 | 12.1 | -2.74 | + | -2.3
O=C(NC(=S)N1CCN(Cc2ccc3c(c2)OCO3)CC1)c1cccc(Br)c1 | ? | . | 60.5* | 79.4* | i | 2.3
CCOC(=O)C1(Cc2cccc(F)c2)CCN(C(=O)c2ccoc2C)CC1 | -10.6 | -0.52 | -0.5 | -0.326 | i | -11.2
O=S(=O)(O)c1ccc(N2N=C(c3ccccc3)CC2c2ccccc2)cc1 (centres undefined) | -6.3 | 0.56 | -10.3 | 0.0076 | i | -2.1
CCOC(=O)c1c(-c2ccc(-c3ccccc3)cc2)csc1NC(=O)CNCCN(C)C | 111.8* | . | . | . | . | .
O=S(=O)(c1ccc(F)cc1)N1CN(Cc2ccco2)c2nc3ccccc3nc21 | 22.7 | -0.59 | 63.0* | -0.284 | i | -4.2
O=C(O)CN1C(=O)/C(=C\c2cccc(OCc3ccccc3)c2)SC1=S | 5.1 | . | . | . | . | .
O=C(Nc1ccc(Cl)c(Cl)c1)Nc1nccs1 | 54.7* | -0.12 | . | 1.03 | . | -57.3
CCc1ccc(C(C)(O)C(CN2CCOCC2)c2ccccc2)cc1 (centres undefined) | -1.7 | . | . | . | . | .
CCOC(=O)N1CCc2c(sc(NC(=O)CN3CCOCC3)c2C(=O)Nc2ccccc2)C1 | 21.4 | 0.04 | 6.5 | -0.147 | + | 1.0
CN(C)C(=O)CN1C(=O)NC2(CCc3ccccc32)C1=O (centres undefined) | 0.2 | . | . | . | . | .
O=C(CN(c1cccc([N+](=O)[O-])c1)S(=O)(=O)c1ccccc1)N1CCCCC1 | -3.0 | . | . | . | . | .
Nc1nc(CSc2ccc(Cl)cc2)nc(N2CCCCC2)n1 | . | -0.56 | 74.5* | -0.0536 | i | -12.4
CCN(CC)CCCN1C(=O)C(=O)/C(=C(/O)c2ccc(OC)cc2)C1c1ccco1 (centres undefined) | -9.9 | . | . | . | . | .
COC(=O)C(Cc1cccc(C)n1)(c1ccccc1)c1ccccc1 | 6.9 | . | . | . | . | .
